≈ marks a conversion by molar mass, not a printed value. Calls of active or inactive are those of the source. No cut-off for these calls is given here.
What was measured:
Assay type in all cases: functional, cell-based
[1] = tested on: KB; assay: Cytotoxicity against human KB cells after 72 hrs by sulforhodamine B assay
Summary of the method: (§1)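 SRB assay following NCI procedure; 72 h continuous exposure. Cells grown at 37 °C, 5% CO2, humidified, in RPMI-1640 with 25 mM HEPES, 2% (w/v) sodium bicarbonate, 10% (v/v) FBS, 100 µg/mL kanamycin. Compounds from DMSO stocks, final DMSO ≤1% (v/v). EC50 (µg/mL, 50% cell-number reduction) interpolated from dose-response; triplicate tests; doxorubicin positive control.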

[2] = tested on: A549; assay: Cytotoxicity against human A549 cells after 72 hrs by sulforhodamine B assay; settings: for EC50: A549, 72 h; summary of the method: as §1
[3] = Cytotoxicity against human KB-VIN cells after 72 hrs by sulforhodamine B assay; settings: KBVIN; summary of the method: as §1
[4] = tested on: MCF7; assay: Cytotoxicity against human MCF7 cells after 72 hrs by sulforhodamine B assay; settings: for EC50: MCF7, 72 h; summary of the method: as §1

Structure (SMILES) | Activity [1] | Activity [2] | EC50 [3] | Activity [4] | EC50 [1] | EC50 [4] | EC50 [2]
COc1ccc2cc(/C=C/C(=O)O)c3cc(OC)c(OC)cc3c2c1 | inactive | inactive | 14.7 µg/mL (≈ 43.5 µM) | inactive | – | – | –
COc1ccc2c(c1)c1cc(OC)c(OC)cc1c1cc[nH]c(=O)c21 | inactive | inactive | 7.39 µg/mL (≈ 22 µM) | inactive | – | – | –
COc1ccc2cc(/C=C/C(=O)N=[N+]=[N-])c3cc(OC)c(OC)cc3c2c1 | – | inactive | 9.36 µg/mL (≈ 25.8 µM) | – | 13.5 µg/mL (≈ 37.2 µM) | 8.29 µg/mL (≈ 22.8 µM) | –
COc1ccc2c3c(c4cc(OC)c(OC)cc4c2c1)C(=O)N1CCCC1C3 (stereo not given) | – | – | 1.16 µg/mL (≈ 3.07 µM) | – | 1.39 µg/mL (≈ 3.68 µM) | 2.14 µg/mL (≈ 5.67 µM) | 1.15 µg/mL (≈ 3.05 µM)
COc1ccc2c3c(c4cc(OC)c(OC)cc4c2c1)CC1CCCN1C3 (racemic) [(+/-)-ANTOFINE] | – | – | 0.00083 µg/mL (≈ 0.00228 µM) | – | 0.00043 µg/mL (≈ 0.00118 µM) | 0.0045 µg/mL (≈ 0.0124 µM) | 0.00016 µg/mL (≈ 0.00044 µM)
COc1ccc2c3c(c4cc(OC)c(OC)cc4c2c1)CN1CCCC1C3 (racemic) [(+/-)-DEOXYTYLOPHORININE] | – | – | 0.016 µg/mL (≈ 0.044 µM) | – | 0.023 µg/mL (≈ 0.0633 µM) | 0.043 µg/mL (≈ 0.118 µM) | 0.011 µg/mL (≈ 0.0303 µM)
COc1ccc2c(c1)c1cc(OC)c(OC)cc1c1cc3[n+](cc21)CCC3.[Br-] [DEHYDROANTOFINE BROMIDE] | – | – | 5.14 µg/mL | – | 5.37 µg/mL | 1.29 µg/mL | 0.49 µg/mL
COc1ccc2c(c1)c1cc(OC)c(OC)cc1c1cc3[n+](cc21)CCC3.[Cl-] [DEHYDROANTOFINE CHLORIDE] | – | – | 0.33 µg/mL | – | 0.93 µg/mL | 1.72 µg/mL | 0.73 µg/mL
COc1ccc2c(c1)c1cc(OC)c(OC)cc1c1c[n+]3c(cc21)CCC3.[Br-] [DEOXYPERGULARININE BROMIDE] | – | – | 8.26 µg/mL | – | 0.29 µg/mL | 1.18 µg/mL | 0.32 µg/mL
COc1ccc2c(c1)c1cc(OC)c(OC)cc1c1c[n+]3c(cc21)CCC3.[Cl-] [DEOXYPERGULARININE CHLORIDE] | – | – | 5.66 µg/mL | – | 0.95 µg/mL | 1.49 µg/mL | 1.06 µg/mL

Reference: ChEMBL document CHEMBL1150332, “Total synthesis of phenanthroindolizidine alkaloids (+/-)-antofine, (+/-)-deoxypergularinine, and their dehydro congeners and evaluation of their cytotoxic activity” (Bioorg Med Chem, 2008)
